The target in series [1] is T1, G-protein coupled bile acid receptor 1 (Mus musculus, UniProt Q80SS6).
T1 sequence (Q80SS6 whole entry): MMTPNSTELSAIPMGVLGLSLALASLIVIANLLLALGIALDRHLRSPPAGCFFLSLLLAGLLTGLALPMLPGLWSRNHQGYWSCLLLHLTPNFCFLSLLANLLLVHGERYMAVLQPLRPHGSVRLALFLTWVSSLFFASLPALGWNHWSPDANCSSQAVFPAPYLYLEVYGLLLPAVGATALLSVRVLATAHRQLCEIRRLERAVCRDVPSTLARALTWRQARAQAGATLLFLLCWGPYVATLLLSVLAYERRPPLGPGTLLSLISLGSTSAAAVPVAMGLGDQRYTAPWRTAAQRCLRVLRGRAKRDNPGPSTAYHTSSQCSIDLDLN
Put plainly: Agonist activity at mouse TGR5 transfected in HEK293T cells assessed intracellular cAMP level by HTRF assay. Type of series: functional, cell-based. Summed up: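 Run by the same cAMP HTRF method used for human TGR5, with compounds from 10 mM DMSO stocks. EC50 given as mean ± SEM of three independent experiments.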

In series [2] the target is T2, G-protein coupled bile acid receptor 1 (Homo sapiens, UniProt Q8TDU6).
T2 sequence (Q8TDU6 whole entry): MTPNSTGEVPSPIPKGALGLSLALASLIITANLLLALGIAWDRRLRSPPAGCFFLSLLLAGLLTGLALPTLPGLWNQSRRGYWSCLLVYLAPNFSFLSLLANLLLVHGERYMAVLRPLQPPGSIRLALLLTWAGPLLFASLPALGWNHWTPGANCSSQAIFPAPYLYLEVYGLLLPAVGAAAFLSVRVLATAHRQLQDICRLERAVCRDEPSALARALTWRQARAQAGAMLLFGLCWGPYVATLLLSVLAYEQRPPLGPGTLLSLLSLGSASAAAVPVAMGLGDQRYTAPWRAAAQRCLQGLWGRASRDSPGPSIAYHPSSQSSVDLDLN
Put plainly: Agonist activity at human TGR5 transfected in HEK293T cells assessed intracellular cAMP level by HTRF assay. Format: functional, cell-based. For orientation: cAMP levels reflect the balance of adenylyl cyclase and phosphodiesterase activity.

Series [3] concerns the target T3, G-protein coupled bile acid receptor 1 (Homo sapiens) (UniProt Q8TDU6).
T3 sequence (whole entry): T2 sequence (Q8TDU6 whole entry)
The experiment in a line: Agonist activity at human TGR5 transfected in HEK293T cells assessed intracellular cAMP level at 10 uM by HTRF assay. Type of series: functional, cell-based. The method, boiled down: (§1)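 HEK293T stable line made by lentiviral transfection with drug selection. cAMP measured by HTRF cAMP dynamic 2 kit. Compounds from 10 mM DMSO stocks. 10 μM LCA defined as 100% and 0.1% DMSO as 0% hTGR5 activation. Mean of three independent experiments.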

The target of series [4] is T3, G-protein coupled bile acid receptor 1 (Homo sapiens). Put plainly: Agonist activity at human TGR5 transfected in HEK293T cells assessed intracellular cAMP level at 40 uM by HTRF assay. Format: functional, cell-based. As to conditions: filed as agonist. Summed up:
as §1

Series [5] can be described thus: Stability of the compound in human plasma assessed as parent compound remaining measured after 60 mins. Format: ADME, cell-free. As to conditions: read-out: Stabilty.
For series [6], the target named is T4, Bile acid receptor (Homo sapiens) (UniProt Q96RI1).
T4 sequence (whole entry): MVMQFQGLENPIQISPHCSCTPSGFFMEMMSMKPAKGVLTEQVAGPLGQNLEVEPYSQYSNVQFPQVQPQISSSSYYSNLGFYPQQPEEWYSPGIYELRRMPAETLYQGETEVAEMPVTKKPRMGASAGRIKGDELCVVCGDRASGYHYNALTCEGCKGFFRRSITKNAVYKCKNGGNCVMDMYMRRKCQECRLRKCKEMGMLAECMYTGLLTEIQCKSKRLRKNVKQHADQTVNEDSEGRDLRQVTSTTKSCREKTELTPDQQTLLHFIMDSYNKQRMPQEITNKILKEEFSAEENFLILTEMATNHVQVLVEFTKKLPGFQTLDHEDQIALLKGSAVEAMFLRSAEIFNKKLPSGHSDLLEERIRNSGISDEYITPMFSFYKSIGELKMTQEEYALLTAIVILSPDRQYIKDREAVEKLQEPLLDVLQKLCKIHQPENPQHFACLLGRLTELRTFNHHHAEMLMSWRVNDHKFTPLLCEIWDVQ
Put plainly: Agonist activity at GST-tagged human FXR-LBD using biotinylated SRC-1 peptide as substrate at 10 uM by HTRF assay. Summed up:
(§2)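 Reaction mix in HTRF buffer (50 mM Hepes pH 7.0, 125 mM KF, 0.125% CHAPS, 0.05% dry milk): 10 nM GST-FXRα LBD, 100 nM biotin-SRC1, 0.83 nM Eu-anti-GST, 41.75 nM streptavidin-XL665. Incubated at room temperature, read as (665/620 nm)×10,000. 50 μM CDCA defined as 100% and 0.1% DMSO as 0% activation.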

Series [7] relates to Mus musculus. The experiment in a line: Antidiabetic activity against in C57BL/6J mouse assessed reduction in glucose AUC at 30 mg/kg, po pretreated for 60 mins followed by 2 g/kg glucose orally administered measured upto 120 mins by OGTT method relative to control. Type of series: functional. More on the design: scale not given: the % may be the effect or the level left. Conditions: time min <=180.

Series [8] concerns the target T4, Bile acid receptor (Homo sapiens). The experiment in a line: Agonist activity at GST-tagged human FXR-LBD using biotinylated SRC-1 peptide as substrate at 20 uM by HTRF assay. Summed up: as §2
For a further series, the system named is HeLa. Put plainly: Cytotoxicity against human HeLa cells assessed as reduction in cell viability incubated for 24 hrs by CCK8 assay. Format: functional, cell-based. The method, boiled down: (§3)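 Cells exposed to compounds for 24 h, then viability read by CCK8 assay to give IC50.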
(In general: Formazan colour is commonly taken as a measure of viable cells.)

A short description of series [9]: Stability of the compound in human plasma assessed as parent compound remaining measured after 120 mins. Type of series: ADME, cell-free. As to conditions: read-out: Stabilty.
The target in series [10] is T4, Bile acid receptor (Homo sapiens). Put plainly: Agonist activity at GST-tagged human FXR-LBD using biotinylated SRC-1 peptide as substrate at 50 uM by HTRF assay. The method, boiled down:
as §2

The subject of another series is A549. Put plainly: Cytotoxicity against human A549 cells assessed as reduction in cell viability incubated for 24 hrs by CCK8 assay. Type of series: functional, cell-based. As to conditions: A549, 24 h. Summed up: as §3
The test system of series [11] is Mus musculus. The experiment in a line: Induction of GLP-1 secretion in TGR5 knock out C57BL/6J mouse assessed as serum GLP-1 level at 30 mg/kg, po followed by 2 g/kg glucose orally administered measured after 5 mins by ELISA relative to control. Type of series: functional, organism-based. The method, boiled down:
(§4)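 Eight-week-old WT or TGR5−/− mice fasted overnight, then given vehicle (0.25% CMC) or compound 30 mg/kg orally. Oral glucose 2.0 g/kg 1 h later. Blood taken 5 min after glucose into tubes with DPP IV inhibitor and EDTA. Serum active GLP-1(7–36 amide) measured by ELISA.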
(In general: ELISA stands for enzyme-linked immunosorbent assay.)

Series [12] deals with Mus musculus. Put plainly: In vivo agonist activity at TGR5 in wild type C57BL/6J mouse assessed as induction of GLP-1 secretion at 30 mg/kg, po followed by 2 g/kg glucose orally administered measured after 5 mins by ELISA relative to control. Type of series: functional, organism-based. The method, boiled down:
as §4

This note sets out measurements from ChEMBL document CHEMBL4680349, “Design, synthesis and evaluation of 1-benzyl-1H-imidazole-5-carboxamide derivatives as potent TGR5 agonists” (Bioorg Med Chem, 2021).

The source made the active and inactive calls. A value given as a limit tells only on which side of the number the result lay.

Broadly, the EC50 is the concentration that produces a half-maximal response. For `O=C(c1cncn1Cc1ccccc1Cl)N1CCN(C2CC2)c2ccccc21`, the EC50 is 3.69 µM in series [1] and 0.118 µM in [2].

`COc1ccc(NC(=O)c2cncn2[C@H](C)c2ccccc2)cc1`: the Activity in [3] amounted to 25.3%; in [4] it was 66.5%.

As to `C[C@H](c1ccccc1)n1cncc1C(=O)N(C)c1ccc(Cl)cc1`, the Activity was found to be 63.1% in [3] (filed as agonist) and 71.9% in series [4].

Regarding `Cc1ccc(N(C)C(=O)c2cncn2[C@H](C)c2ccccc2)cc1`, the values for the Activity in series [3] (filed as agonist) and in [4] were 62.1% and 86.7%, respectively.

As to `C[C@H](c1ccccc1)n1cncc1C(=O)Nc1cccc(F)c1`, the Activity in series [3] was determined as 20.1%; in [4], 56.2%.

By IC50 is commonly meant the midpoint of a concentration-inhibition curve. On to `O=C(c1cncn1Cc1cc(Cl)ccc1Cl)N1CCN(C2CC2)c2ccccc21`, for which the remaining at 1 h in [5] was 112%. For the same compound, the results for the EC50 in [1] and in series [2] were 0.832 µM and 0.0095 µM, respectively. Further, the Activity was 2.3% in series [6], 13.7% with Mus musculus [7], -0.8% in series [8] and 0.31% in series [10]. In addition, the IC50 with HeLa and in the series with A549 was above 50 µM each time. Also, the remaining at 2 h in series [9] turned out to be 105%.

On to `O=C(c1cncn1Cc1ccc(F)cc1)N1CCN(C2CC2)c2ccccc21`, for which the figures for the concentration giving a half-maximal response (EC50) in series [1] and in series [2] were above 10 µM and 0.568 µM, respectively.

With `C[C@H](c1ccccc1)n1cncc1C(=O)Nc1ccccc1F`, the Activity was 16.5% in series [3] and 48.4% in series [4].

For the compound `C[C@H](c1ccccc1)n1cncc1C(=O)N1CCN(C2CC2)c2ccccc21`, the Activity in series [3] (filed as agonist) came out at 89.8%; in series [4], 97.4%. In series [2], this compound returned an EC50 of 0.33 µM.

Consider `O=C(c1cncn1Cc1ccc(F)cc1F)N1CCN(C2CC2)c2ccccc21`, for which the EC50 in series [1] was above 10 µM; in [2] it was 0.338 µM.

Regarding `COc1ccc(N2CCN(C(=O)c3cncn3[C@H](C)c3ccccc3)CC2)cc1`, the Activity amounted to 79.1% in [3] (filed as agonist) and 89.7% in series [4]. In addition, it took 4.39 µM to reach a half-maximal effect in series [2] (EC50).

Turning to `O=C(c1cncn1Cc1ccc(Cl)cc1Cl)N1CCN(C2CC2)c2ccccc21`, in [5], the remaining at 1 h came to 107%. Further, the EC50 amounted to 0.611 µM in series [1] and 0.0068 µM in [2]. Also, the outcome with Mus musculus [11] was inactive. For the same compound, the Activity in [6] was 1.1%; in the series with Mus musculus [7], 15.8%; in series [8] it was 1.6%; in [10] it was -1.1%. Besides, the IC50 in the series with HeLa and in the series on A549 was above 50 µM in each case. Besides, in [9], the remaining at 2 h stood at 104%. In the series with Mus musculus [12], the outcome was Active.

As to `C[C@H](c1ccccc1)n1cncc1C(=O)N(C)c1ccc(F)cc1`, the Activity amounted to 70.9% in series [3] (filed as agonist) and 85.4% in [4]. In addition, the EC50 in series [2] is 1.05 µM.

Regarding `C[C@H](c1ccccc1)n1cncc1C(=O)N1CCCc2ccccc21`, the Activity in [3] (filed as agonist) was determined as 48.3%; in series [4] it was 77.1%.

For the compound `C[C@H](c1ccccc1)n1cncc1C(=O)N1CCOc2ccccc21`, the Activity in series [3] (filed as agonist) stood at 54.1%; in series [4], 74.5%.

As to `C[C@H](c1ccccc1)n1cncc1C(=O)Nc1ccc(Cl)cc1`, the Activity in series [3] worked out at 37.7%; in series [4], 84.1%.

In the case of `C[C@H](c1ccccc1)n1cncc1C(=O)Nc1ccc(F)cc1`, the Activity was found to be 51.3% in [3] (filed as agonist) and 85.2% in [4].

On to `C[C@H](c1ccccc1)n1cncc1C(=O)N1CCN(c2ccccc2)CC1`, for which the results for the Activity in series [3] (filed as agonist) and in [4] were 41.7% and 81.6%, respectively.

Take `COc1ccccc1N1CCN(C(=O)c2cncn2[C@H](C)c2ccccc2)CC1`: the values for the Activity in series [3] and in [4] were 17.4% and 49.2%, respectively.

On to `O=C(c1cncn1Cc1ccccc1)N1CCN(C2CC2)c2ccccc21`, for which the EC50 amounted to 3.5 µM in [1] and 1.75 µM in [2].

For `Cc1ccc(NC(=O)c2cncn2[C@H](C)c2ccccc2)cc1`, the Activity was determined as 20.2% in [3] and 63.3% in series [4].

On to `C[C@H](c1ccccc1)n1cncc1C(=O)N1CCN(c2ccccc2F)CC1`, for which the values for the Activity in [3] (filed as agonist) and in series [4] were 79.3% and 95.3%, respectively. The compound also showed an EC50 in [2] of 1.09 µM.
